Laboratory results taken from ChEMBL document CHEMBL4308891, “Small molecules inhibit ex vivo tumor growth in bone” (Bioorg Med Chem, 2018).
Active and inactive are the calls of the source. The rule behind the calls is not given here.

Experiments:
MDA-MB-231 [1] = test: Antiinvasive activity in human MDA-MB-231 cells assessed as inhibition of cell invasion at 5 uM by boyden chamber method relative to control; assay type: functional
MDA-MB-231 [2] = test: (§1) Ex vivo antitumor activity against human MDA-MB-231 cells co-cultured with neonatal Swiss mouse bone in BGJb medium assessed as inhibition of tumor growth at 5 uM administered simultaneously with cancer cells measured on day 7 post treatment by Gaussia luciferase reporter gene assay relative to control; assay type: functional
Method in brief: (§2)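 Calvariae from […] Swiss mouse pups were punched into 4 or 5 mm disks. Each was seeded with 1 x 10^4 tumor cells (lentiviral secreted Gaussia luciferase/GFP-blasticidin, FACS-sorted GFP+) in BGJb plus 10% fetal calf serum at 37°C, 5% CO2. After 24 h bones moved to fresh wells; medium changed every 2 days. Conditioned-medium luciferase read as RLU. Biological triplicate, mean ± SD, Welch's t-test.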

MDA-MB-231 [3] = test: (§3) Ex vivo antitumor activity against human MDA-MB-231 cells co-cultured with neonatal Swiss mouse bone in BGJb medium assessed as inhibition of tumor growth at 5 uM administered on day 2 post cancer cells addition measured on day 5 post treatment by Gaussia luciferase reporter gene assay relative to control; assay type: functional; method in brief: as §2
MDA-MB-231 [4] = test: as §3, with “day 7” for “day 5”; assay type: functional; method in brief: as §2
MDA-MB-231 [5] = test: as §1, with “5” for “7”; assay type: functional; method in brief: as §2
Bone [6] = test: Effect on TRAP expression in neonatal Swiss mouse calvariae bone measured on day 7 post treatment by SYBR green-dye based RT-qPCR analysis; assay type: functional, tissue-based; settings: Bone element
Method in brief: (§4)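 Calvarial disk cultures ([…] Swiss pups) in BGJb plus 10% fetal calf serum were PBS-washed at day 7 and bead-homogenized in Qiazol. Aqueous-phase RNA was isolated, reverse-transcribed and run in triplicate real-time PCR with species-specific primers. Expression was normalized to ribosomal protein L32 mRNA. n = 3 or 4 cultures, ANOVA.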

MDA-MB-231 [7] = test: Down regulation of CDH11 expression in human MDA-MB-231 cells co-cultured with neonatal Swiss mouse calvariae bone measured on day 7 post treatment by SYBR green-dye based RT-qPCR analysis
Bone [8] = test: Effect on Col1A1 expression in neonatal Swiss mouse calvariae bone co-cultured with human MDA-MB-231 cells measured on day 7 post treatment by SYBR green-dye based RT-qPCR analysis; assay type: functional, tissue-based; settings: Bone element; method in brief: as §4
MIA PaCa-2 [9] = test: Antiinvasive activity in human MIAPaCa2 cells at 5 uM by boyden chamber method; assay type: functional, cell-based
U-87 MG [10] = test: Cytotoxicity against human U87 cells after 24 hrs; assay type: cell-based; settings: u-87mg atcc
MDA-MB-231 [11] = test: Down regulation of IL-8 expression in human MDA-MB-231 cells co-cultured with neonatal Swiss mouse calvariae bone measured on day 7 post treatment by SYBR green-dye based RT-qPCR analysis; assay type: functional, cell-based; method in brief: as §4
MDA-MB-231 [12] = test: Effect on CTGF expression in human MDA-MB-231 cells co-cultured with neonatal Swiss mouse calvariae bone measured on day 7 post treatment by SYBR green-dye based RT-qPCR analysis; assay type: functional, cell-based; method in brief: as §4
MDA-MB-231 [13] = test: Cytotoxicity against human MDA-MB-231 cells at 0.625 to 5 uM after 24 hrs; assay type: cell-based; settings: mda-mb-231, 24 h
MDA-MB-231 [14] = test: Upregulation of BCL2L1 expression in human MDA-MB-231 cells co-cultured with neonatal Swiss mouse calvariae bone measured on day 7 post treatment by SYBR green-dye based RT-qPCR analysis; assay type: functional, cell-based; method in brief: as §4
MDA-MB-231 [15] = test: Antimigratory activity in human MDA-MB-231 cells at 10 uM after 9 hrs by wound healing assay; assay type: functional, cell-based
Method in brief: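 Confluent monolayers in 12-well plates were scratched with a micropipette tip, washed, then cultured in complete medium with compound. Gap width between wound edges was measured by microscopy in three random regions right after wounding and at 6 and 9 h.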

NCI-H460 [16] = test: Cytotoxicity against human NCI-H460 cells after 24 hrs; assay type: cell-based; settings: nci-h460, 24 h
MDA-MB-231 [17] = test: Upregulation of Fas expression in human MDA-MB-231 cells co-cultured with neonatal Swiss mouse calvariae bone measured on day 7 post treatment by SYBR green-dye based RT-qPCR analysis; assay type: functional, cell-based; method in brief: as §4
NCI-H460 [18] = test: Antiinvasive activity in human NCI-H460 cells at 5 uM by boyden chamber method; assay type: functional, cell-based
Bone [19] = test: Down regulation of RANKL expression in neonatal Swiss mouse calvariae bone co-cultured with human MDA-MB-231 cells measured on day 7 post treatment by SYBR green-dye based RT-qPCR analysis; assay type: functional, tissue-based; settings: Bone element; method in brief: as §4
Bone [20] = test: Effect on osteocalcin expression in neonatal Swiss mouse calvariae bone co-cultured with human MDA-MB-231 cells measured on day 7 post treatment by SYBR green-dye based RT-qPCR analysis; assay type: functional, tissue-based; settings: Bone element; method in brief: as §4
MDA-MB-231 [21] = test: Antiinvasive activity in human MDA-MB-231 cells by boyden chamber method; assay type: functional, cell-based
MIA PaCa-2 [22] = test: Cytotoxicity against human MIAPaCa2 cells after 24 hrs; assay type: cell-based; settings: mia paca-2, 24 h
MDA-MB-231 [23] = test: Down regulation of CCN3 expression in human MDA-MB-231 cells co-cultured with neonatal Swiss mouse calvariae bone measured on day 7 post treatment by SYBR green-dye based RT-qPCR analysis relative to control; assay type: functional; method in brief: as §4
MDA-MB-231 [24] = test: Effect on CCL2 expression in human MDA-MB-231 cells co-cultured with neonatal Swiss mouse calvariae bone measured on day 7 post treatment by SYBR green-dye based RT-qPCR analysis; assay type: functional, cell-based; method in brief: as §4
MDA-MB-231 [25] = test: Effect on ICAM expression in human MDA-MB-231 cells co-cultured with neonatal Swiss mouse calvariae bone measured on day 7 post treatment by SYBR green-dye based RT-qPCR analysis; assay type: functional, cell-based; method in brief: as §4
Bone [26] = test: Down regulation of TRAP expression in neonatal Swiss mouse calvariae bone co-cultured with human MDA-MB-231 cells measured on day 7 post treatment by SYBR green-dye based RT-qPCR analysis; assay type: functional, tissue-based; settings: Bone element; method in brief: as §4
MDA-MB-231 [27] = test: Down regulation of FGF5 expression in human MDA-MB-231 cells co-cultured with neonatal Swiss mouse calvariae bone measured on day 7 post treatment by SYBR green-dye based RT-qPCR analysis; assay type: functional, cell-based; method in brief: as §4
Bone [28] = test: Effect on RANKL expression in neonatal Swiss mouse calvariae bone measured on day 7 post treatment by SYBR green-dye based RT-qPCR analysis; assay type: functional, tissue-based; settings: Bone element; method in brief: as §4
U-87 MG [29] = test: Antiinvasive activity in human U87 cells at 5 uM by boyden chamber method; assay type: functional, cell-based; settings: U-87MG ATCC
[30] = Inhibition of angiogenesis in human HRMEC assessed as inhibition of endothelial cell tube formation up to 10 uM after 8 hrs by microscopic analysis
Method in brief: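 Primary human retinal microvascular endothelial cells were grown on Matrigel in complete medium for 8 h, then tubule formation was measured. Significance was assessed by ANOVA.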

MDA-MB-231 [31] = test: Cytotoxicity against human MDA-MB-231 cells at 12.5 uM after 3 days by MTS assay; assay type: cell-based; settings: mda-mb-231, 72 h
MDA-MB-231 [32] = test: Down regulation of ENPP1 expression in human MDA-MB-231 cells co-cultured with neonatal Swiss mouse calvariae bone measured on day 7 post treatment by SYBR green-dye based RT-qPCR analysis relative to control; assay type: functional; method in brief: as §4
MDA-MB-231 [33] = test: Down regulation of IL11 expression in human MDA-MB-231 cells co-cultured with neonatal Swiss mouse calvariae bone measured on day 7 post treatment by SYBR green-dye based RT-qPCR analysis relative to control; assay type: functional; method in brief: as §4

## COc1cccc(C2=NNC3C(=O)N(CCc4c[nH]c5ccccc45)C(c4cccc(F)c4)C23)c1 (stereo unspecified)
MDA-MB-231 [1]
  inhibition at 5 µM: 90%
MDA-MB-231 [2]
  TGI: >50%
MDA-MB-231 [3]
  TGI: Active
MDA-MB-231 [4]
  TGI: >50%
MDA-MB-231 [5]
  TGI: Active

## O=C1C2NN=C(c3ccc(Cl)cc3)C2C(c2cccc(F)c2)N1Cc1c[nH]c2ccccc12 (stereo unspecified)
MDA-MB-231 [1]
  inhibition at 5 µM: 20%
MDA-MB-231 [2]
  TGI: Active
MDA-MB-231 [3]
  TGI: Active
MDA-MB-231 [4]
  TGI: Active
MDA-MB-231 [5]
  TGI: Active

## COc1ccc(N2C(=O)C3NN=C(c4ccc(Cl)cc4)C3C2c2cccc(F)c2)cn1 (stereo unspecified)
MDA-MB-231 [2]
  TGI: Active
MDA-MB-231 [3]
  TGI: Active
MDA-MB-231 [4]
  TGI: Active
MDA-MB-231 [5]
  TGI: Active

## O=C1C2NN=C(c3ccc(Cl)cc3)C2C(c2cccc(F)c2)N1CCc1c[nH]c2ccccc12 (stereo unspecified)
Bone [6]
  Activity: inactive
MDA-MB-231 [7]
  Activity: Active
MDA-MB-231 [1]
  inhibition at 5 µM: > 70%
Bone [8]
  Activity: inactive
MIA PaCa-2 [9]
  Activity: Active
U-87 MG [10]
  Activity: Non-Toxic
MDA-MB-231 [11]
  Activity: Active
MDA-MB-231 [12]
  Activity: inactive
MDA-MB-231 [13]
  Activity: Non-Toxic
MDA-MB-231 [14]
  Activity: Active
MDA-MB-231 [15]
  Activity: inactive
NCI-H460 [16]
  Activity: Non-Toxic
MDA-MB-231 [17]
  Activity: Active
MDA-MB-231 [2]
  TGI: 60%
NCI-H460 [18]
  Activity: inactive
MDA-MB-231 [3]
  TGI: 53%
Bone [19]
  Activity: Active
Bone [20]
  Activity: inactive
MDA-MB-231 [4]
  TGI: 36%
MDA-MB-231 [21]
  Activity: Dose-dependent effect
  IC50: 2600 nM
MIA PaCa-2 [22]
  Activity: Non-Toxic
MDA-MB-231 [23]
  Activity: 90%
MDA-MB-231 [24]
  Activity: inactive
MDA-MB-231 [25]
  Activity: inactive
Bone [26]
  Activity: Active
MDA-MB-231 [27]
  Activity: inactive
MDA-MB-231 [5]
  TGI: 70%
Bone [28]
  Activity: Active
U-87 MG [29]
  Activity: inactive
[30]
  Activity: Not Active
MDA-MB-231 [31]
  Activity: Non-Toxic
MDA-MB-231 [32]
  Activity: 90%

## CC(C)N1N=C(c2ccc(Cl)cc2)C2C(c3cccc(F)c3)N(CCc3c[nH]c4ccccc34)C(=O)C21 (stereo unspecified)
MDA-MB-231 [1]
  inhibition at 5 µM: > 70%
MDA-MB-231 [2]
  TGI: 40%
MDA-MB-231 [3]
  TGI: Active
MDA-MB-231 [4]
  TGI: 40%
MDA-MB-231 [5]
  TGI: Active

## Cc1ccc(N2C(=O)C3C(C(c4ccc(Cl)cc4)=NN3C(C)C)C2c2cccc(F)c2)cc1Br (stereo unspecified)
MDA-MB-231 [2]
  TGI: Active
MDA-MB-231 [3]
  TGI: Active
MDA-MB-231 [4]
  TGI: Active
MDA-MB-231 [5]
  TGI: Active

## Cc1ccc(N2C(=O)C3NN=C(c4ccc(Cl)cc4)C3C2c2cccc(F)c2)cc1Br (stereo unspecified)
MDA-MB-231 [1]
  inhibition at 5 µM: > 70%
MDA-MB-231 [33]
  Activity: >80%
Bone [8]
  Activity: inactive
MIA PaCa-2 [9]
  Activity: Active
U-87 MG [10]
  Activity: Non-Toxic
MDA-MB-231 [11]
  Activity: Active
MDA-MB-231 [12]
  Activity: inactive
MDA-MB-231 [13]
  Activity: Non-Toxic
MDA-MB-231 [14]
  Activity: Active
MDA-MB-231 [15]
  Activity: inactive
NCI-H460 [16]
  Activity: Non-Toxic
MDA-MB-231 [17]
  Activity: Active
MDA-MB-231 [2]
  TGI: 60%
NCI-H460 [18]
  Activity: inactive
MDA-MB-231 [3]
  TGI: 66%
Bone [19]
  Activity: Active
Bone [20]
  Activity: inactive
MDA-MB-231 [4]
  TGI: 47%
MDA-MB-231 [21]
  Activity: Dose-dependent effect
  IC50: 2900 nM
MIA PaCa-2 [22]
  Activity: Non-Toxic
MDA-MB-231 [24]
  Activity: inactive
MDA-MB-231 [25]
  Activity: inactive
Bone [26]
  Activity: Active
MDA-MB-231 [27]
  Activity: inactive
MDA-MB-231 [5]
  TGI: 70%
U-87 MG [29]
  Activity: inactive
[30]
  Activity: Not Active
MDA-MB-231 [31]
  Activity: Non-Toxic
MDA-MB-231 [32]
  Activity: 60%
